As usually defined, the pIC50 is the IC50 on a negative log10 scale, so that one unit is a factor of ten. The pKi is the Ki on a negative log10 scale, so that one unit is a factor of ten.

Each structure is given as a SMILES string. pIC50, pKi: −log10 of the molar value. Active and inactive are the calls of the source. No cut-off for these calls is given here.

Here are results for 5 compounds from ChEMBL document CHEMBL1144472, “Pyrogallol-based molecules as potent inhibitors of the antiapoptotic Bcl-2 proteins” (J Med Chem, 2007).

The target in assay [1] is T1, Apoptosis regulator Bcl-2 (Homo sapiens, UniProt P10415). Kind of assay: Displacement of biotinylated Bim BH3 peptide from recombinant His-tagged Bcl2 by ELISA assay. In general terms: An ELISA detects its analyte on a solid surface through an enzyme-linked reagent.
T1 sequence (P10415 whole entry): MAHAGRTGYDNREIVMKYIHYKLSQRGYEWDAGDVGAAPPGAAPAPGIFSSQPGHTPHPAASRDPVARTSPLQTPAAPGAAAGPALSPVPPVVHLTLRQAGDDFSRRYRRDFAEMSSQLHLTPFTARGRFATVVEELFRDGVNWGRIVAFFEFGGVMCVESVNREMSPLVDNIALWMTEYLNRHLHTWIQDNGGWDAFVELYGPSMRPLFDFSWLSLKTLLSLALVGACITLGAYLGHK
The target in assay [2] is T1, Apoptosis regulator Bcl-2. In words: Displacement of FAM-Bid BH3 peptide from human recombinant Bcl2 by FP-based binding assay. The method in brief:
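Competitive fluorescence-polarization binding assay with recombinant human Bcl-2 and a fluorescently tagged Bid BH3 peptide as tracer. Ki values were derived from the competitive binding curves.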

For assay [3], the system named is MDA-MB-231. In words: Induction of cell death in human MDA-MB-231 cells after 96 hrs by trypan blue exclusion assay. In kind it is functional, cell-based. The method in brief: (§1)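 MDA-MB-231 breast cancer cells were exposed to the inhibitor for 96 hours across a dose series that included 10, 100 and 1000 nM. Viability was scored by trypan blue exclusion.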
The target in assay [4] is T2, Induced myeloid leukemia cell differentiation protein Mcl-1 (Homo sapiens, UniProt Q07820). In words: Displacement of FAM-Bid BH3 peptide from human Mcl1 by FP-based binding assay.
T2 sequence (Q07820 whole entry): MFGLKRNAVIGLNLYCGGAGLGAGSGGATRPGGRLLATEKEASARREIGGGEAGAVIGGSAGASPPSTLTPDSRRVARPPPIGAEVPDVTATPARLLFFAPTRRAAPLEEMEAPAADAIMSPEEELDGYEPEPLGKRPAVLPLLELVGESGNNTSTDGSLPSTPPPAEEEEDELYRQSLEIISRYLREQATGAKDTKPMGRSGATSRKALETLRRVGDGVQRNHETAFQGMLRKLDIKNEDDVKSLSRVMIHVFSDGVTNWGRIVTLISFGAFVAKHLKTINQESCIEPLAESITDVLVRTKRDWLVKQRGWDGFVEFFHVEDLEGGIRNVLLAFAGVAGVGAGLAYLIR
The target of assay [5] is T2, Induced myeloid leukemia cell differentiation protein Mcl-1. In words: Displacement of biotinylated Bim BH3 peptide from recombinant His-tagged Mcl1 by ELISA assay.
For assay [6], the system named is MDA-MB-231. In words: Induction of cell death in human MDA-MB-231 cells at 10 nM after 96 hrs by trypan blue exclusion assay. Format: functional, cell-based. The method in brief:
as §1

For `CC(C)c1cc(C(=O)N2CCc3ccccc3C2)c(O)c(O)c1O`, the pIC50 in assay [1] was 4.42. In addition, in assay [2], the pKi was 5.51. Also, the Activity result in the assay with MDA-MB-231 [3] is “Dose-dependent effect”.
As for `CN(CCCc1ccccc1)S(=O)(=O)c1cc(C(=O)N2CCc3ccc(S(=O)(=O)NCCc4ccccc4)cc3C2)c(O)c(O)c1O`, the pKi in assay [4] is 6.82; in assay [2] it was 6.96. Also, the pIC50 in assay [5] was 7.41; in assay [1] it was 6.48. Further, the result in the assay on MDA-MB-231 [6] was Active. Moreover, the Activity result with MDA-MB-231 [3] is “Dose-dependent effect”.
On to `CC(C)c1cc(C(=O)Nc2ccccc2)c(O)c(O)c1O`, for which the pKi in assay [2] is 4.50. In addition, the Activity result in the assay with MDA-MB-231 [3] is “Dose-dependent effect”.
Consider `CC(C)c1cc(C(=O)N2CCc3ccc(S(=O)(=O)NCCc4ccccc4)cc3C2)c(O)c(O)c1O`, for which the pIC50 in assay [1] is 5.18. For the same compound, the pKi in assay [2] is 6.23. For the same compound, the Activity entry with MDA-MB-231 [3] was “Dose-dependent effect”.
For `CN(C)CC[C@H](CSc1ccccc1)Nc1ccc(S(=O)(=O)NC(=O)c2ccc(N3CCN(Cc4ccccc4-c4ccc(Cl)cc4)CC3)cc2)cc1[N+](=O)[O-]`, the Activity result in the assay with MDA-MB-231 [3] is “Dose-dependent effect”.
